This note sets out measurements from ChEMBL document CHEMBL3091445, “The 3,7-diazabicyclo[3.3.1]nonane scaffold for subtype selective nicotinic acetylcholine receptor ligands. Part 2: carboxamide derivatives with different spacer motifs” (Bioorg Med Chem, 2013).

Calls of active or inactive are those of the source. The calls are words filed in the database; no cut-off is given here.

The target of experiment [1] is T1, Nicotinic acetylcholine receptor alpha1/beta1/epsilon/delta (Mus musculus) (UniProt P04756+P09690+P02716+P20782). Nature of the experiment: Agonist activity at mouse muscle alpha1beta1epsilondelta nAChR expressed in Xenopus oocytes at 10 uM incubated for 8 secs followed by compound washout measured after 241 secs by two-electrode voltage clamp technique. It is filed as cell-based. (In general: Two-electrode voltage clamp is typically applied to oocytes expressing channels or transporters.)

A short description of experiment [2]: Displacement of [3H]epibatidine from calf adrenal alpha3beta4 nAChR after 90 mins by liquid scintillation counting analysis. Details: species or system Bos taurus. (In a radioligand displacement assay an active substance lowers the binding of a labelled ligand.)
Experiment [3] addresses T2, Neuronal acetylcholine receptor; alpha4/beta2 (Homo sapiens) (UniProt P17787+P43681). Nature of the experiment: Partial agonist activity at human alpha4beta2 nAChR expressed in Xenopus oocytes at 10 uM incubated for 8 secs followed by compound washout measured after 241 secs by two-electrode voltage clamp technique. In kind it is cell-based.
Experiment [4] concerns the target T1, Nicotinic acetylcholine receptor alpha1/beta1/epsilon/delta (Mus musculus). Nature of the experiment: Antagonist activity at mouse muscle alpha1beta1epsilondelta nAChR expressed in Xenopus oocytes assessed as inhibition of acetylcholine-induced effect at 1 uM incubated for 8 secs followed by compound washout measured after 241 secs by two-electrode voltage clamp technique. In kind it is cell-based.

Experiment [5] concerns the target T3, Neuronal acetylcholine receptor; alpha3/beta4 (Homo sapiens) (UniProt P30926+P32297). Nature of the experiment: Agonist activity at human alpha3beta4 nAChR expressed in Xenopus oocytes at 10 uM incubated for 8 secs followed by compound washout measured after 241 secs by two-electrode voltage clamp technique. It is filed as cell-based.
Experiment [6] in a line: Displacement of [3H]epibatidine from Torpedo californica electroplax (alpha1)2beta1gammadelta nAChR after 90 mins by liquid scintillation counting analysis. Details: species or system Tetronarce californica.
Experiment [7] deals with Neuronal acetylcholine receptor subunit alpha-7 (Homo sapiens) (UniProt P36544). The experiment in a line: Antagonist activity at human alpha7 nAChR expressed in Xenopus oocytes assessed as inhibition of acetylcholine-induced effect at 1 uM incubated for 12 secs followed by compound washout measured after 181 secs by two-electrode voltage clamp technique. It is filed as cell-based.

In experiment [8] the target is Neuronal acetylcholine receptor subunit alpha-7 (Rattus norvegicus, UniProt Q05941). The experiment in a line: Displacement of [3H]methyllycaconitine from Sprague-Dawley rat brain alpha7 nAChR after 120 mins by liquid scintillation counting analysis. It is filed as tissue-based. An outline of the steps: (§1)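 Radioligand competition binding gave Ki values, reported as mean ± SEM from 2–10 independent experiments.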

Experiment [9] has as its target T3, Neuronal acetylcholine receptor; alpha3/beta4 (Homo sapiens). The experiment in a line: Antagonist activity at human alpha3beta4 nAChR expressed in Xenopus oocytes at 1 uM incubated for 8 secs followed by compound washout measured after 241 secs by two-electrode voltage clamp technique. In kind it is cell-based.
Experiment [10] has as its target Neuronal acetylcholine receptor; alpha4/beta2 (Rattus norvegicus, UniProt P09483+P12390). The experiment in a line: Displacement of [3H]epibatidine from Sprague-Dawley rat brain alpha4beta2 nAChR after 90 mins by liquid scintillation counting analysis. An outline of the steps: as §1
The target in experiment [11] is Neuronal acetylcholine receptor subunit alpha-7 (Homo sapiens) (UniProt P36544). The experiment in a line: Agonist activity at human alpha7 nAChR expressed in Xenopus oocytes at 1 uM incubated for 12 secs followed by compound washout measured after 181 secs by two-electrode voltage clamp technique. In kind it is cell-based.
Experiment [12] has as its target T3, Neuronal acetylcholine receptor; alpha3/beta4 (Homo sapiens). The experiment in a line: Agonist activity at human alpha3beta4 nAChR expressed in Xenopus oocytes at 1 uM incubated for 8 secs followed by compound washout measured after 241 secs by two-electrode voltage clamp technique. In kind it is cell-based.
The target in experiment [13] is T2, Neuronal acetylcholine receptor; alpha4/beta2 (Homo sapiens). The experiment in a line: Partial agonist activity at human alpha4beta2 nAChR expressed in Xenopus oocytes at 1 uM incubated for 8 secs followed by compound washout measured after 241 secs by two-electrode voltage clamp technique. In kind it is cell-based.
Experiment [14] addresses T1, Nicotinic acetylcholine receptor alpha1/beta1/epsilon/delta (Mus musculus). The experiment in a line: Agonist activity at mouse muscle alpha1beta1epsilondelta nAChR expressed in Xenopus oocytes at 1 uM incubated for 8 secs followed by compound washout measured after 241 secs by two-electrode voltage clamp technique. In kind it is cell-based.

Sequence of Neuronal acetylcholine receptor subunit alpha-7 (Homo sapiens) (P36544 whole entry): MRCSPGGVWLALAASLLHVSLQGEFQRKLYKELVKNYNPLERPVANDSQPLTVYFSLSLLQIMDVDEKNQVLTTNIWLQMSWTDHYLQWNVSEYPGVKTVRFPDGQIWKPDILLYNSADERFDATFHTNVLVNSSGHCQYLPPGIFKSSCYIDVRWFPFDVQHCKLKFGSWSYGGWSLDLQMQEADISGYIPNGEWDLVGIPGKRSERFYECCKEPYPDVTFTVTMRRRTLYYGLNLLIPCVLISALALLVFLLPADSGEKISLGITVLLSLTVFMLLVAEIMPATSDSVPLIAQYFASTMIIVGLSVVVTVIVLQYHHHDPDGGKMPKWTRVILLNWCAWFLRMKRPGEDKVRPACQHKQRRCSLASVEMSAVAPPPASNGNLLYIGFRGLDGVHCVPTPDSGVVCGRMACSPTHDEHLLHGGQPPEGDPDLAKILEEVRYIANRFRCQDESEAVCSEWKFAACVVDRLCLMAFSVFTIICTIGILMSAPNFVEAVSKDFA
Sequence of Neuronal acetylcholine receptor; alpha4/beta2 (P09483 whole entry): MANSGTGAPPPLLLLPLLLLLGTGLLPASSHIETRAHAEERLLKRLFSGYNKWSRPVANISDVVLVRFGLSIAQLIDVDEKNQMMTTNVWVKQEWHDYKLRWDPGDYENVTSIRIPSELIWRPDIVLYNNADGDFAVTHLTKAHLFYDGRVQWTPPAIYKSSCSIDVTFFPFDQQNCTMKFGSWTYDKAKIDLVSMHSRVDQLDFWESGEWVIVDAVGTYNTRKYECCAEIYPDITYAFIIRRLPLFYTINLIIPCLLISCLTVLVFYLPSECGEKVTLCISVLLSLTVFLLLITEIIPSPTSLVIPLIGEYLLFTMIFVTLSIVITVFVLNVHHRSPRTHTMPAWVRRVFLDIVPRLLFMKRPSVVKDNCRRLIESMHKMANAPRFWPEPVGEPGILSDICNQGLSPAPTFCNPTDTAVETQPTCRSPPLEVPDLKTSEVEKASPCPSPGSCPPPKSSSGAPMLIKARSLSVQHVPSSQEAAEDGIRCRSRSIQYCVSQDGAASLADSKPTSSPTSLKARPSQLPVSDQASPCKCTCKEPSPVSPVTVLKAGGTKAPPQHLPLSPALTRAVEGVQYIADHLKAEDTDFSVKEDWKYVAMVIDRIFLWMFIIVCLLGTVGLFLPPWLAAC
Sequence of Neuronal acetylcholine receptor; alpha4/beta2 (P12390 whole entry): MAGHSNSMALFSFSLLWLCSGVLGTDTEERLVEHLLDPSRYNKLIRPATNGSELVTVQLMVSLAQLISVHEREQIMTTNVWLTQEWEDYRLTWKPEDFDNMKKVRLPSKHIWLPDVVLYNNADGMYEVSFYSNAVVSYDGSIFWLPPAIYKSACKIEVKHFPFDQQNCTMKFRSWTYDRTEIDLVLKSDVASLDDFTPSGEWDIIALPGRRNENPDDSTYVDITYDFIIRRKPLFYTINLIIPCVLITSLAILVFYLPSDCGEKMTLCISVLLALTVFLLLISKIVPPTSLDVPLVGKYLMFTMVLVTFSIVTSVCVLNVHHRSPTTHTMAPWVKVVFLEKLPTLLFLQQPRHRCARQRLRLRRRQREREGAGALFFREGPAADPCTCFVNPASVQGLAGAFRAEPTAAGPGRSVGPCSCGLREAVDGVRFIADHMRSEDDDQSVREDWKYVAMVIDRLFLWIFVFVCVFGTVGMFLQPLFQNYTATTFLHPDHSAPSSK
Sequence of Neuronal acetylcholine receptor subunit alpha-7 (Q05941 whole entry): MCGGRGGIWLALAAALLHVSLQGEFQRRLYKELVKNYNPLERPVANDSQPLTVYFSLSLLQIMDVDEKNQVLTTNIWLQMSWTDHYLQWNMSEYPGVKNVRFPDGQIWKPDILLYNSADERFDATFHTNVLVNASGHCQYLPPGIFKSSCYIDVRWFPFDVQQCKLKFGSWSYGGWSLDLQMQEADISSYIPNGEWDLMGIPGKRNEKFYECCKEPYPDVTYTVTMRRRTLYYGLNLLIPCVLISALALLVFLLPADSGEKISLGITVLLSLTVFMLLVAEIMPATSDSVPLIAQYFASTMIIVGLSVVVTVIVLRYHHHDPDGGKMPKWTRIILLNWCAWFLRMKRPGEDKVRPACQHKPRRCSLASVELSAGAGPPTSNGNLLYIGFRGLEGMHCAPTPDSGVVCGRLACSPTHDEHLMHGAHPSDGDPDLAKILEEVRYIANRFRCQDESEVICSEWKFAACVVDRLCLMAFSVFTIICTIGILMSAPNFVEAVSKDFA

Turning to `O=C(CCc1cccnc1)N1C[C@@H]2CNC[C@@H](C2)C1`, the result in experiment [1], in experiment [5] and in experiment [9] was inactive. Moreover, the Ki in experiment [2] is over 5000 nM; in [6] it was over 5000 nM; in [8], over 5000 nM; in experiment [10] it was 39 nM. Moreover, in experiment [3], the outcome was Active. The inhibition result in experiment [4] and in experiment [7] was “inactive” in each case.

For `O=c1c(-c2cccnc2)ccc2n1C[C@@H]1CNC[C@H]2C1`, in [6], the Ki is over 5000 nM.

Turning to `O=C(c1csc(-c2ccncc2)n1)N1C[C@@H]2CNC[C@@H](C2)C1`, the Ki in [10] was over 1000 nM.

On to `COc1ccccc1C#CC(=O)N1C[C@@H]2CNC[C@@H](C2)C1`, for which the Ki in experiment [2] was over 1000 nM; in experiment [6] it was over 5000 nM; in [8], over 1000 nM; in [10], 242 nM.

Turning to `O=C(/C=C/c1ccsc1)N1C[C@@H]2CNC[C@@H](C2)C1`, the outcome in experiment [1], in [5] and in experiment [9] was inactive. In experiment [3], the result was Active. Moreover, the inhibition entry in [4] and in experiment [7] was “inactive” throughout. Moreover, the Ki in [8] is over 10000 nM; in experiment [10], 57.1 nM.

For `O=C(/C=C/c1cccc(Br)c1)N1C[C@@H]2CNC[C@@H](C2)C1`, the Ki in experiment [8] is over 10000 nM; in [10], 24.6 nM.

Take `O=c1c(-c2ccc3c(c2)OCO3)ccc2n1C[C@@H]1CNC[C@H]2C1`: the Ki is over 10000 nM in experiment [2], over 10000 nM in experiment [6], over 10000 nM in experiment [8] and 110 nM in experiment [10].

Regarding `O=C(/C=C/c1cccc(Cl)c1)N1C[C@@H]2CNC[C@@H](C2)C1`, the outcome in experiment [1], in experiment [5] and in experiment [9] was inactive. Further, in experiment [3], the result was Active. Further, the inhibition result in [4] and in [7] was “inactive” throughout. In addition, the Ki in experiment [8] was over 10000 nM; in experiment [10], 23.7 nM.

`O=C(c1ccccc1)N1C[C@@H]2CNC[C@@H](C2)C1`: the values for the Ki in experiment [2] and in experiment [6] were over 5000 nM and over 10000 nM, respectively.

Consider `O=C(/C=C/c1cccc([N+](=O)[O-])c1)N1C[C@@H]2CNC[C@@H](C2)C1`, for which the Ki is over 1000 nM in experiment [2], over 10000 nM in experiment [6] and 38.9 nM in experiment [10].

With `O=c1c(-c2ccncc2)ccc2n1C[C@@H]1CNC[C@H]2C1`, the Ki was over 10000 nM in [6], over 10000 nM in [8] and 3.9 nM in experiment [10].

Take `O=C(Cc1ccc2ccccc2c1)N1C[C@@H]2CNC[C@@H](C2)C1`: the result in experiment [1], in experiment [5] and in experiment [9] was inactive. The Ki is over 1000 nM in [2], over 5000 nM in experiment [6], over 1000 nM in experiment [8] and 10.2 nM in [10]. In addition, the outcome in experiment [3] was Active. For the same molecule, the inhibition entry in [4] and in experiment [7] was “inactive” each time.

In the case of `O=C(/C=C/c1ccco1)N1C[C@@H]2CNC[C@@H](C2)C1`, the Ki in experiment [2] is over 1000 nM; in experiment [6] it was over 5000 nM; in experiment [8] it was over 1000 nM; in experiment [10], 288 nM.

Regarding `COc1cc(CCC(=O)N2C[C@@H]3CNC[C@@H](C3)C2)cc(OC)c1OC`, the Ki in experiment [2] is over 5000 nM; in experiment [8], over 10000 nM; in [10], 233 nM.

In the case of `O=c1cccc2n1C[C@@H]1CNC[C@H]2C1` [CYTISINICLINE], the Ki in experiment [2] is 18 nM; in experiment [6] it was 1300 nM; in experiment [8], 261 nM.

For the molecule `O=C(COc1ccccc1Cl)N1C[C@@H]2CNC[C@@H](C2)C1`, the Ki in experiment [2] was over 5000 nM; in experiment [6] it was over 5000 nM; in experiment [8] it was over 5000 nM; in experiment [10], 548 nM.

As to `COc1ccc(/C=C/C(=O)N2C[C@@H]3CNC[C@@H](C3)C2)cc1`, the result in [1], in experiment [11], in experiment [5], in experiment [12], in [14] and in experiment [9] was inactive. Also, the result in experiment [3] and in [13] was Active. In addition, the inhibition result in experiment [4] and in experiment [7] was “inactive” in each case. The affinity in experiment [10], expressed as Ki, was 39.6 nM.

Turning to `O=C(C#Cc1cccc(F)c1)N1C[C@@H]2CNC[C@@H](C2)C1`, the Ki in [2] is over 1000 nM; in experiment [6], over 5000 nM; in experiment [8], over 1000 nM; in experiment [10], 7.1 nM.

For the molecule `O=C(C#Cc1ccccc1)N1C[C@@H]2CNC[C@@H](C2)C1`, the outcome in experiment [1], in [5] and in experiment [9] was inactive. The Ki in experiment [2] is over 1000 nM; in experiment [6] it was over 1000 nM; in experiment [8], over 5000 nM; in [10] it was 10.9 nM. Further, the outcome in experiment [3] was Active. In addition, the inhibition result in experiment [4] and in experiment [7] was “inactive” in each case.

`O=C(Cc1c(F)c(F)c(F)c(F)c1F)N1C[C@@H]2CNC[C@@H](C2)C1`: in experiment [10], the Ki is over 5000 nM.

For `Cc1ccc(C#CC(=O)N2C[C@@H]3CNC[C@@H](C3)C2)cc1`, the Ki in experiment [2] is over 1000 nM; in [6] it was over 5000 nM; in experiment [8], over 1000 nM; in experiment [10], 10.9 nM.

On to `O=C(/C=C/c1cccs1)N1C[C@@H]2CNC[C@@H](C2)C1`, for which the Ki in experiment [2] was 2000 nM; in experiment [8], over 10000 nM; in experiment [10] it was 96.9 nM.

For the molecule `O=C(C#Cc1cccc2ccccc12)N1C[C@@H]2CNC[C@@H](C2)C1`, the Ki is over 1000 nM in experiment [2], over 5000 nM in [6], over 1000 nM in experiment [8] and 46 nM in experiment [10].

In the case of `COc1cccc(C#CC(=O)N2C[C@@H]3CNC[C@@H](C3)C2)c1`, the Ki is over 1000 nM in experiment [2], over 5000 nM in experiment [6], over 1000 nM in [8] and 6.3 nM in [10].

`O=C(/C=C/c1ccc(F)cc1)N1C[C@@H]2CNC[C@@H](C2)C1`: the result in [1] and in experiment [9] was inactive. Further, the Ki in experiment [2] was over 5000 nM; in experiment [6], over 10000 nM; in experiment [8], over 5000 nM; in experiment [10], 20.7 nM. For the same molecule, the result in [3] was Active. Also, the inhibition entry in [4] and in experiment [7] was “inactive” each time.

For `COc1ccc(C#CC(=O)N2C[C@@H]3CNC[C@@H](C3)C2)cc1`, the Ki in experiment [2] was over 1000 nM; in experiment [6], over 5000 nM; in [8], over 1000 nM; in [10], 7.8 nM.

Turning to `O=C(/C=C/c1cccc2ccccc12)N1C[C@@H]2CNC[C@@H](C2)C1`, the Ki in experiment [2] was over 5000 nM; in [6] it was over 5000 nM; in experiment [8], over 1000 nM; in [10] it was 297 nM.

Take `O=c1c(-c2ccccc2)ccc2n1C[C@@H]1CNC[C@H]2C1`: the Ki was over 10000 nM in experiment [2], over 10000 nM in experiment [6], over 10000 nM in experiment [8] and 128 nM in [10].

As to `Cc1cc(CC(=O)N2C[C@@H]3CNC[C@@H](C3)C2)on1`, the outcome in [11], in experiment [12], in [14] and in experiment [9] was inactive. The Ki in experiment [2] is over 1000 nM; in experiment [8], over 1000 nM; in experiment [10], 46.9 nM. Moreover, the inhibition result in experiment [4] and in experiment [7] was “inactive” each time. In addition, in [13], the result was Active.

With `COc1ccccc1/C=C/C(=O)N1C[C@@H]2CNC[C@@H](C2)C1`, the results for the Ki in experiment [6] and in experiment [10] were over 10000 nM and 172 nM, respectively.

`O=C(c1ccc(-c2ccccc2)cc1)N1C[C@@H]2CNC[C@@H](C2)C1` showed a Ki in experiment [2] of 1090 nM. This counts as single-digit micromolar.

Usually Ki stands for the dissociation constant of the complex between target and ligand, obtained from inhibition or displacement. The low end stands for higher affinity, the high end for lower affinity.
